# Bioassay records as filed in PubChem.
# Rows were chosen to be rich in hits. Some 12% of all compounds tested hit in one or more screens of this group.
# Rad51 HR inh: human RAD51 strand exchange inhibitors, primary screen, biochemical, fluorescence; inhibition, % at 10 µM; DNA repair protein RAD51 homolog 1 (Homo sapiens), Q06609; hRad51 DNA strand exchange, fluorescence dequenching; 200,000 compounds, 0.085% hits; AID 1385, 2008;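 active = inhibition above 40% at the single screening dose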;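 also: 0% = DMSO control wells and 100% = blanks with heterologous ssDNA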
#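 Test system – preformed human Rad51 ssDNA filaments · Reagent – Donor/quencher-labelled 47-bp dsDNA substrate · Incubation – 37 °C 15-min filament assembly, 30-min compound preincubation, 15-min exchange · Signal – FRET fluorescence dequenching, excitation 485 nm, emission 520 nm · Read-out – percent inhibition from fluorescence, normalised to plate control and blank means · Benchmarks – plate control and blank wells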
# Wee1 stabilizer: Wee1 degradation inhibitors, primary screen, cell-based, HeLa, Wee1K328M-luciferase, luminescence. HeLa Luc-Wee1K328M stability; 100% = proteasome inhibitor MG132 effect. reporter increase, % at 5 µM. 220,000 compounds, 1.2% hits. AID 1321, 2008;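 active = activation above the mean of all tested compounds plus 3 SD, set per screening run, cut at about 8.8% in these data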;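 also: cells exposed to compound for 20 h before luminescence read; 0% = DMSO alone and 100% = MG132 at 30 µM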
# CHOP inhibitor: inhibitors of CHOP promoter induction, primary screen, cell-based, unfolded protein response, luciferase reporter | CHO-K1 CHOP-promoter luciferase, tunicamycin-induced, 15-18 h | inhibition, % at 10 µM | 220,000 compounds, 3.8% hits | AID 2732, 2010;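 active = compounds that reduced the stress-induced luciferase reporter signal by more than about 70% of percent inhibition, limit read from the data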;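 also: 0% = tunicamycin plus vehicle and 100% = wells without tunicamycin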
# PKD1 kinase inh: inhibitors of human PKD1 kinase, biochemical, fluorescence polarization | Serine/threonine-protein kinase D1 (Homo sapiens), Q15139 | PKD1 kinase fluorescence polarization assay | inhibition, % (concentration not given with the values) | 200,000 compounds, 0.056% hits
# Target sequence (Q15139 whole entry, looked up): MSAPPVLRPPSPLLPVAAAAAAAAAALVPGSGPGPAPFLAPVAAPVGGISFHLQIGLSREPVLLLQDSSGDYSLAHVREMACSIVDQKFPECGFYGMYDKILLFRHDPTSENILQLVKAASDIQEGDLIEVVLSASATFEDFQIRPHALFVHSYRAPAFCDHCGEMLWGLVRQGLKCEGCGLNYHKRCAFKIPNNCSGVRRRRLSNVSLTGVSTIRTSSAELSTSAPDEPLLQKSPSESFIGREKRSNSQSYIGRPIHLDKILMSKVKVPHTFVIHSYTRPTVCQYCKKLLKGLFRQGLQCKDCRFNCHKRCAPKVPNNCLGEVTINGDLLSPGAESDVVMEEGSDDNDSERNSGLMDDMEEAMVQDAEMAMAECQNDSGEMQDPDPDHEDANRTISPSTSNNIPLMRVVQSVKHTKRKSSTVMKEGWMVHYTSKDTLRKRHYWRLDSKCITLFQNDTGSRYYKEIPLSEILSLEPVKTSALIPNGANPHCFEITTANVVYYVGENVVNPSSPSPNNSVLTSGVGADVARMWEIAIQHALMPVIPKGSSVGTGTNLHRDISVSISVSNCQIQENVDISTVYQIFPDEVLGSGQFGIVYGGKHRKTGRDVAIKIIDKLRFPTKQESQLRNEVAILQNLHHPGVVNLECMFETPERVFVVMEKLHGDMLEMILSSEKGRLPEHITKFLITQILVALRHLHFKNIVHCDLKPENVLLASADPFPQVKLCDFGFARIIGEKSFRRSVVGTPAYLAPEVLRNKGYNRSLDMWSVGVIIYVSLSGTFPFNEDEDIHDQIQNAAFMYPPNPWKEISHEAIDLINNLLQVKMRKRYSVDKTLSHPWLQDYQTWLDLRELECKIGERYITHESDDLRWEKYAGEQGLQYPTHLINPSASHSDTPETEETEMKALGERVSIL
# L major viab: Leishmania major promastigote growth inhibition, primary screen. Leishmania major promastigotes, resazurin fluorescence viability. 200,000 compounds, 9% hits. inhibition, % at 10 µM. AID 1063, 2008;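 also: promastigotes grown with compound for 44 hours at 28 °C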
# Arbovirus inh: antivirals against arbovirus infection, primary screen, cell-based, full library, 10K replicate subset; 200,000 compounds, 0.37% hits; inhibition, % at 10 µM; arbovirus infection cell-based antiviral screen; in the data active = inhibition above about 30%
# An asterisk follows results filed as active; . = no result given. Rule as the data show it, unless noted: active = inhibition above about 50%; inactive = the rest.
SMILES,Rad51 HR inh,Wee1 stabilizer,CHOP inhibitor,PKD1 kinase inh,L major viab,Arbovirus inh
Cn1c(=O)c2ncn(CC(=O)Nc3ccc4oc(-c5cccc6ccccc56)nc4c3)c2n(C)c1=O,.,4,.,2,-1,.
O=C(Nc1cccc(N2CCCC2)c1)c1cccs1,-3,-2,-14,-1,86*,-3
Cc1nn(C)c(C)c1NC(=O)CCl,-5,-1,-37,20,0,4
O=S(=O)(CCN1C=CC(C(F)(F)F)=NCC1)c1ccc(Cl)cc1Cl,4,-3,1,.,.,.
COc1ccccc1Cn1c(-c2ccccc2OC)nc2ccccc21,0,-2,6,-3,98*,-23
NCCNS(=O)(=O)c1cccc2cnccc12,.,.,8,.,.,.
COc1ccc(C(=O)/C=C/Nc2ccc(S(=O)(=O)Nc3nc(C)cc(C)n3)cc2)cc1OC,0,-1,36,6,-6,-17
COc1ccc(NC(=O)Nc2cc3oc4ccccc4c3cc2OC)cc1,.,2,43,-11,2,1
Cc1ccc2c(c1)c1c3n2CCN=C3CCC1,-1,-3,21,-6,-4,-6
COc1cc(C(=O)O/N=C2\CCCc3c2ccc(OC)c3[N+](=O)[O-])cc(OC)c1OC,.,4,39,-8,-5,3
Nc1nonc1C(=O)NCCNCc1cc(Br)ccc1OCc1ccccc1F,2,2,.,1,66*,-2
O=C(OCC#CCSc1nnc(-c2cccc3ccccc23)o1)c1ccco1,-9,-2,-17,-10,0,0
COc1ccc(NC(=O)c2cc(F)c(F)cc2Cl)cc1Cl,5,9.1*,-18,.,.,.
O=[N+]([O-])c1ccc2c(c1)ncn2-c1ccccc1,-6,3,2,8,1,6
Cc1ccc(NC(=O)NC2CCCN2S(=O)(=O)c2ccc(Cl)cc2)cc1 (stereo not drawn),-2,0,20,-11,62*,-6
CC1CCc2c(C(=O)OCC(=O)Nc3cccc(S(=O)(=O)N4CCCCCC4)c3)csc2C1 (stereo not drawn),0,-2,58,4,83*,6
Cc1cccc2c(N)c3c(nc12)CCCC3 (tested in a mixture with another compound),-6,-4,-2,0,67*,8
CC1=CSC2=NC(=O)/C(=C\c3cccn3-c3ccc([N+](=O)[O-])cc3)C(=N)N12,-2,-3,87*,-6,60*,-13
N#Cc1nc(-c2ccc(OCc3ccccc3)cc2)oc1NCCCn1ccnc1,0,0,28,9,52*,-4
CCOc1ccccc1Nc1nc(-c2sc(NC(=O)c3ccco3)nc2C)cs1,-11,-3,54,1,99*,17
CCOC(=O)C1CCN(c2c(NCc3ccc(C(=O)Nc4ccc(C)cc4)cc3)c(=O)c2=O)CC1,.,1,6,.,.,.
CCC(C)(C)C1CCc2c(sc(NC(=O)c3ccoc3C)c2C(N)=O)C1 (stereo not drawn),.,-2,72*,-4,-2,9
c1ccc2c(c1)cnc1ccccc12,-1,5,-7,.,.,.
Cc1ccc2nc(NC(=O)C3CCN(S(=O)(=O)c4cccnc4)CC3)sc2c1,1,2,46,0,36,15
CCCNC(=S)N1CCC(NC(=O)C2CCCCC2)CC1,-4,10*,10,-1,-5,6
SMILES,Rad51 HR inh,Wee1 stabilizer,CHOP inhibitor,PKD1 kinase inh,L major viab,Arbovirus inh
CCN1C(=O)N(S(=O)(=O)c2ccc(C)cc2)[C@@H](c2ccccc2)C(C(=O)OC)=C1C,.,.,20,.,.,.
OC(COCc1ccccc1)CN1CCN(c2ccccc2)CC1 (stereo not drawn),0,4,0,-7,90*,3
COc1cccc(/C=N/NC(=O)c2cc(-c3cccn3C)n[nH]2)c1O,-8,-1,58,-7,98*,-19
COc1ccc(C2NC(=O)N(CCCC(=O)O)C(C)=C2C(=O)OCc2ccccc2)cc1 (stereo not drawn),-5,.,.,.,.,.
CC(=O)c1ccc(NC(=O)Nc2ccncc2)cc1,30,0,-12,3,8,10
COc1cccc(CN(C)CC(=O)Nc2ccccc2C(C)C)c1,-9,0,14,-3,27,-12
COCC(C)n1c(SCC(=O)N2CCc3ccccc3C2)nc2ccccc2c1=O (stereo not drawn),2,3,6,-4,91*,18
C=CCNC(=S)NNC(=O)COc1cccc(Cl)c1,4,1,7,1,-7,5
CCOC(=O)c1c(NC(=O)c2ccccc2)sc2c(O)c(CN(CC)CC)ccc12,-2,-2,35,-13,100*,4
CCOC(=O)C1=C(C)NC(SC)=NC1c1ccc(OC)cc1 (stereo not drawn),.,-2,-1,-4,12,-8
COc1ccc(CN2C(=O)c3ccccc3C2=O)cc1C(=O)OC(C)C(=O)NC(N)=O (stereo not drawn),5,-3,19,-4,-4,-4
CCOC(=O)C1CCN(CC(O)COc2ccc(C(=O)CC)cc2)CC1 (stereo not drawn),-35,-2,8,-9,94*,-4
Cc1ccc(S(=O)(=O)N2Cc3ccccc3CC2C(=O)Nc2ccc3c(c2)OCO3)cc1 (stereo not drawn),3,8,37,-6,100*,-12
CC(C)OC(=O)c1ccc(NC(=O)Cn2c(-c3nonc3N)nc3ccccc32)cc1,-5,1,-17,-5,51*,-9
COc1cccc2cc(C(C)N(CCCN3CCOCC3)C(=S)Nc3cccc(C)c3C)oc12 (stereo not drawn),-2,0,31,0,18,-8
O=S(=O)(Nc1cccc2ncccc12)c1cccs1,3,1,.,2,100*,-22
C=CCSc1nc2ccsc2c(=O)n1-c1cccnc1,-23,5,-9,-4,6,3
Cc1cc(C)c2c(N)c(C(=O)N3CCc4ccccc4C3)sc2n1,-2,2,20,3,49,-8
N#C/C(=C(/O)C(Cl)(Cl)Cl)c1nc2ccccc2[nH]1,-8,-1,16,.,.,.
Cc1ccc(/C=C/C(=O)NC(=S)Nc2ccccc2C(=O)NC2CCCCC2)cc1,-1,1,23,0,83*,-7
CSCCC(NC(=O)c1cccc(S(=O)(=O)N2CCOCC2)c1)C(=O)Nc1ccc(F)cc1 (stereo not drawn),-6,-2,13,-13,73*,8
